The data set can be described thus: Toxicity liver stage against HepG2, at 10uM. Format: cell-based. Conditions: human, HepG2-A16-CD81EGFP cells; read-out: INHIBITION
Further details: test concentration 10 uM, cell line HepG2-A16-CD81EGFP. In short, it runs like this: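 Uninfected HepG2-A16-CD81EGFP cells, 3 × 10^3 per well, 1536-well, plated on prespotted compound at 10 μM final, parasite-free screening media added to match infected plates; puromycin 10 μM positive, DMSO 0.5% negative; run in parallel with 48 h PbLuc assay at 37 °C, 5% CO2; viability by CellTiter-Glo luminescence, normalized to controls.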
Take `CC(C)(C)n1ncc2c(=O)n(CC(=O)NCc3ccccc3Cl)cnc21`: the cytotoxicity at 10 µM is -9.03%.
For the compound `FC(F)(F)c1ccc2nc([C@H]3CCN(C4CCCCC4)C3)[nH]c2c1`, the cytotoxicity at 10 µM was -0.668%.
Turning to `Cn1c(CN2CCCCC2)cc(=O)c(O)c1CN1CCCCC1`, the cytotoxicity at 10 µM is -2.34%.
Take `CC(C)n1ncc2c1NC(=O)CC21C(=O)Nc2c(Cl)ccc(Cl)c21` (stereo unspecified): the cytotoxicity at 10 µM was 1.19%.
For `O=C(Nc1nc2c(s1)CN(S(=O)(=O)C1CC1)CC2)c1ccc(Cl)s1` the value was 21.3%; for `CC(=O)NCC(=O)N1Cc2cc(-c3cc[nH]n3)ccc2C1c1cnco1` (stereo unspecified), 13.5%; for `O=C(c1cc(F)cc(F)c1)N1CCC2(CC1)CC2`, 5.04%.
Next, `O=C(c1nn[nH]c1Nc1ccc(Cl)cc1)N1CCCCCC1`: 34.5%; `Cc1cccc(CN2CCCC2c2cccc(Nc3nccs3)n2)c1` (stereo unspecified): 0.81%; `CC1CCN(c2ncc(-c3ccccc3F)c(-c3nccn3C)n2)CC1`: 27.1%.
Consider `CCN(CC)S(=O)(=O)N1CC[C@H](c2ccccc2)[C@@H]2[C@H]1CCCCN2C`, for which the cytotoxicity at 10 µM came out at 3.74%.
`Nc1cc(-c2cccs2)nn(CC(=O)N2CCc3ccccc32)c1=O`: the cytotoxicity at 10 µM is -10%.
Next, `c1cnc(N2CCCC(c3cc4cccnc4[nH]3)C2)nc1` (stereo unspecified): -9.42%; `CSc1ccc(CN2CCCC3(CNC(=O)c4ccccc4O3)C2)cc1` (stereo unspecified): 3.52%.
Next, `Cc1cc(C)c2cc(CNC3CCCCC3)c3nn(C)c(=O)n3c2c1`: -4.55%; `COc1ccc(C2Nc3cc(Cl)ccc3C3=NCCN32)cc1OC` (stereo unspecified): 1.05%.
Next, `O=C(O)c1ccc(S(=O)(=O)Nc2cnn(CC(F)(F)F)c2)cc1`: -7.52%.
As for `Cc1noc(C2CCCN(C(=O)c3scnc3Cl)C2)n1` (stereo unspecified), the cytotoxicity at 10 µM was 17.2%.
With `CCN1CCOC(CNCc2ccc(C)s2)C1` (stereo unspecified), the cytotoxicity at 10 µM turned out to be 2.35%.
Turning to `O=C(NC1CCN(CC2CC2)C1)N1CCC(OC2CCCCC2)CC1` (stereo unspecified), the cytotoxicity at 10 µM stood at 4.75%.
Next, `COc1cccc(-c2ccc(CNC(=O)c3ccc(=O)n(C)c3)cc2)c1`: 22.3%; `c1cc(N2CCC(CN3CCOCC3)CC2)c2sccc2n1`: 10.8%.
For `c1cc2c(cc1CSCc1noc(C3CC3)n1)OCCO2` the value was 10.4%; for `Cc1cc(C)c(CNC(=O)NCCNc2cnccn2)c(=O)[nH]1`, -43.6%.
Take `COc1ncc(NCc2ccc(Cl)c(Cl)c2)cc1C(N)=O`: the cytotoxicity at 10 µM is 32.7%.
Next, `CC(NC(=O)CN1CCN(c2ccncc2Cl)CC1)c1ccco1` (stereo unspecified): -6.02%; `COCCNc1ccccc1CNC(=O)NCc1nc(C)c(C)s1`: 5.75%; `O=C(Nc1ccc(Cl)cn1)C1CCCN(CCc2ccncc2)C1` (stereo unspecified): -8.87%.
As to `Cc1cnn(Cc2cc(F)ccc2F)c1NC(=O)CNC(=O)C1CC1`, the cytotoxicity at 10 µM was determined as 2.3%.
Take `Cc1n[nH]c(C)c1C1COCCN1c1ncnc2sccc12` (stereo unspecified): the cytotoxicity at 10 µM amounted to 23.1%.
For `Cc1ccc(NC(=O)NCC2(N3CCOCC3)CCSC2)c(C)c1` (stereo unspecified) the value was 1.15%.
Turning to `Cc1ccc(S(=O)(=O)N2CCCCC(N3CCN(C)CC3)C2)cc1F` (stereo unspecified), the cytotoxicity at 10 µM came out at 6.24%.
Next, `CCOCCN1CCN(Cc2nnc(C3CC3)o2)CC1C` (stereo unspecified): 12.9%.
Consider `CCc1noc(C(C)N(C)CC(=O)Nc2ccc(Br)cc2C)n1` (stereo unspecified), for which the cytotoxicity at 10 µM is 19.6%.
Consider `C1=C(c2c[nH]c3ncccc23)CCN(Cc2nnc(C3CC3)o2)C1`, for which the cytotoxicity at 10 µM came out at 30.7%.
`Cc1cc(NCC2(O)CCOCC2)nc2ccccc12`: the cytotoxicity at 10 µM is -8.98%.
Regarding `CCC(Nc1ccc(Oc2ccc(C#N)cc2OC)cc1)C(N)=O` (stereo unspecified), the cytotoxicity at 10 µM was 65.7%.
With `COc1cc(NCc2ncc[nH]2)ccc1Br`, the cytotoxicity at 10 µM stood at 11.2%.
Next, `CC(=O)N(CCc1nc(-c2cc(C(N)=O)oc2C)cs1)C(C)C`: 0.988%.
`CNC(=O)CCN1CCCCCC1c1ccc(C)o1` (stereo unspecified): the cytotoxicity at 10 µM is -10.2%.
Turning to `O=C(c1cc[nH]n1)N(Cc1ccccc1)CC1CCC1`, the cytotoxicity at 10 µM was -6.74%.
For the compound `COCCN1CCC(CNC(=O)c2cc(Cl)c[nH]2)CC1`, the cytotoxicity at 10 µM came to 5.2%.
For `O=C1NCCN1C1CCN(c2ccnc(-c3ccccc3)n2)CC1` the value was 36.2%.
For `CCOCCCC(=O)Nc1cc(C(N)=O)ccc1N1CCCCC1` the value was -48%; for `CCN1CCN(CCNc2nc3ccc(C)cc3c(=O)n2C)CC1`, 10.7%.
For `CNc1nc(CNC(=O)Nc2ccc(OC(C)C)cc2F)cs1` the value was 61.2%; for `Cc1cc(C)n(C2CN(CC(=O)N(C)Cc3ccc(C)o3)C2)n1`, -6.24%.
Regarding `CCN1CCN(C)C2(CCN(C(=O)CC(F)(F)F)CC2)C1=O`, the cytotoxicity at 10 µM turned out to be 0.797%.
Consider `Cc1cccc(S(=O)(=O)N2CCC3(CC2)CC(N(C)C)CO3)c1` (stereo unspecified), for which the cytotoxicity at 10 µM is -126%.
Turning to `Cn1cc(N2CC3(CCN(C(=O)c4cccn4C)CC3)OCC2=O)cn1`, the cytotoxicity at 10 µM is -81.1%.
On to `CC(=O)N1CCC2(CCN(Cc3ccc(Cl)c(C(F)(F)F)c3)CC2)C1`, for which the cytotoxicity at 10 µM was -81.9%.
Take `Cc1ncc(-c2ccnc(NCCc3ccc(F)cc3)n2)c(=O)[nH]1`: the cytotoxicity at 10 µM was -7.3%.
For `CC(C)Nc1nc2c(s1)C(=O)CN(C(=O)NCc1ccccc1)C2`, the cytotoxicity at 10 µM is 75.6%.
In the case of `COc1ccc2nc(CNC(=O)c3cc(C(C)C)no3)[nH]c2c1`, the cytotoxicity at 10 µM is -0.527%.
For the compound `CCn1cc(CN2CCCC(COc3ccc(F)cc3)C2)cn1` (stereo unspecified), the cytotoxicity at 10 µM was -59.6%.
Next, `CN1CCN(Cc2noc(CCc3nc(-c4ccccc4)no3)n2)CC1`: 6.41%; `CCC(C(=O)N(Cc1ccccn1)C1CCCCC1)n1cccn1` (stereo unspecified): -45.3%; `CCc1nc(N)nc(N(C)Cc2nncn2CCOC)c1C`: -6.41%.
Turning to `COc1ccc(Cl)cc1-n1cnc(CCNC(C)=O)c1`, the cytotoxicity at 10 µM is 2.29%.
Next, `O=C(NCc1cccnc1N1CCCC(O)C1)c1ccsc1` (stereo unspecified): 14.3%.
For `COCCC(=O)NCC1COc2cc(OC)ccc2C1` (stereo unspecified) the value was 0.0723%; for `Cc1cc(CNC(=O)CCCN2CCCCC2)n(C)n1`, -10.3%.
In the case of `COCC(=O)N1CCCN(Cc2c(C)nc3ccc(Cl)cn23)CC1`, the cytotoxicity at 10 µM was 5.39%.
For `Fc1cccc2ncnc(NCCCc3ccncc3)c12` the value was 7.02%; for `COc1ccc2c(c1)Cc1c-2nc(N)c(C#N)c1C1CCOC1` (stereo unspecified), 24.4%.
As for `CN1CCCC(CCC(=O)N2CCc3sc(C(=O)N(C)C)cc3C2)C1` (stereo unspecified), the cytotoxicity at 10 µM came out at 1.42%.
`CC(C)N1CCC(C(=O)N2CCC(c3ccc(F)cc3)C2)CC1` (stereo unspecified): the cytotoxicity at 10 µM was -58.1%.
For `NCC1Cc2cc(Oc3cc(F)c(CN4CCCC4)c(F)c3)ccc2O1` (stereo unspecified) the value was -8.97%.
For `O=C(c1cn(CC(=O)N2CCCC2)c2ccccc12)C1CC1` the value was 14.2%; for `NC(=O)c1ccccc1-n1cc(-c2cccc(C(=O)O)c2)cn1`, -5.65%; for `CN(CC1CCCCO1)c1nc(-c2cccnc2)nc2c1CCNC2` (stereo unspecified), 3.01%.
Regarding `CSCc1ccc(N2CCC(C(O)Cc3ccccc3)CC2)nc1` (stereo unspecified), the cytotoxicity at 10 µM was determined as 2.45%.
For `CCC(NC(=O)C1CCN(S(C)(=O)=O)CC1)c1ccc(OC)cc1` (stereo unspecified), the cytotoxicity at 10 µM is -1.82%.
For `CCc1cc(N2CCC(n3cc(C(=O)NCC(C)C)nn3)CC2)ncn1` the value was 41.4%; for `COc1ccc(-c2cc[nH]n2)cc1CNC1CCCC1`, -52.8%; for `CO[C@H]1C[C@@H](O)C12CCN(C(=O)CCCOc1ccccc1)CC2`, -2.22%.
For `Cc1cnn(CC2CN(Cc3nc4ccccc4s3)CCO2)c1` (stereo unspecified), the cytotoxicity at 10 µM turned out to be 0.639%.
Next, `O=C(CNCCn1cccn1)NCC1(c2ccccc2)CCC1`: -26.7%.
Turning to `Cc1ccc(CNCc2ccc(-n3nc(C)cc3C)nc2)cc1`, the cytotoxicity at 10 µM was -0.164%.
Next, `c1ccc2sc(CN3CCOC(Cn4cccn4)C3)nc2c1` (stereo unspecified): -10.2%.
Regarding `CC(O)CNCc1ccc(OCc2ccc3c(c2)OCCO3)cc1` (stereo unspecified), the cytotoxicity at 10 µM was -4.61%.
In the case of `Clc1ccc(C2(CNC3=NCCN3)CCCCC2)cc1`, the cytotoxicity at 10 µM came out at 38.2%.
Consider `N#Cc1ccc(N2CCC3(CC2)CC(Oc2cccnc2)CO3)cc1` (stereo unspecified), for which the cytotoxicity at 10 µM was 50.9%.
On to `Cn1cc(CNC2CCC(O)CC2)c(-c2cc3ccccc3o2)n1` (stereo unspecified), for which the cytotoxicity at 10 µM was -48%.
For the compound `COCCC1COC2(CCN(C(=O)c3ccncc3)CC2)C1` (stereo unspecified), the cytotoxicity at 10 µM is -74.9%.
Next, `c1ccc(COC[C@@H]2CCC[C@]23CN(Cc2nccs2)CCO3)nc1`: -65.4%; `CCS(=O)(=O)N1CCC2(CC1)CN(CC1CCOC1)c1ccccc12` (stereo unspecified): -85.9%; `CC1=N[C@@]2(CC[C@@H]3CN(CC4CC4)C[C@@H]32)C(=O)N1CC(C)C`: -84%.
For the compound `COc1cc(N2C[C@@H]3COC[C@]3(COc3ncccc3F)C2)ncn1`, the cytotoxicity at 10 µM is -67.5%.
Take `O=S(=O)(c1cccs1)N1CC[C@@H](O)[C@@H]1Cc1ccncc1`: the cytotoxicity at 10 µM was -72.8%.
For `CCN(CC)Cc1cn2c(n1)CN(C(=O)Cc1ccsc1)CC2` the value was -143%; for `CC(C)N(C)Cc1cn2c(n1)CN(C(=O)Cc1ccccc1)CC2`, -135%; for `Cc1noc(C)c1CN1CC[C@@H](OCC2CC2)[C@@H](Cc2ccccc2)C1`, 11.5%.
Next, `Cc1ccc(CN2CCn3cc(CN4CCN(C)CC4)nc3C2)cc1`: -125%.
For `CCOc1cc(C=Cc2ncc(C(=O)NC)s2)ccc1OC` the value was -0.58%; for `CCOc1c(Br)cc(C2c3c(n[nH]c3C)N=C3COC(=O)C32)cc1OC` (stereo unspecified), 47.1%.

Values taken from ChEMBL document CHEMBL4513216, “Probing the Open Global Health Chemical Diversity Library for Multistage-Active Starting Points for Next-Generation Antimalarials” (ACS Infect Dis, 2020).
